# Measurements published in ChEMBL document CHEMBL3421570, “Combinatorial Libraries As a Tool for the Discovery of Novel, Broad-Spectrum Antibacterial Agents Targeting the ESKAPE Pathogens” (J Med Chem, 2015).
# The source made the active and inactive calls. The calls are words filed in the database; no cut-off is given here.
# Legend:
# Staphylococcus aureus [1] = assay: Bactericidal activity against methicillin-resistant Staphylococcus aureus assessed as cell survival recovery at 0.001% measured after drug wash out after 120 mins by time kill assay; assay type: functional
# Procedure, shortened: (§1)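 MRSA from stationary phase was regrown 3 h in TSB and seeded at OD600 0.5. […] After 120 min, cells were centrifuged and washed, serially diluted and plated for CFU. Percent recovery is relative to no-drug controls.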
# Staphylococcus aureus [2] = assay: Bactericidal activity against methicillin-resistant Staphylococcus aureus assessed as cell survival recovery at 200 uM measured after drug wash out after 120 mins by time kill assay; assay type: functional; details: 2 h; procedure, shortened: as §1
# Staphylococcus aureus [3] = assay: Effect on bacterial density of methicillin-resistant Staphylococcus aureus at 200 uM measured over 2 hrs period by time kill assay; assay type: functional, organism-based
SMILES,Survival (Staphylococcus aureus [1]) [%],survival at 200 µM (Staphylococcus aureus [2]) [%],Activity (Staphylococcus aureus [3])
CC(C)(C)CC(C)(C)c1ccc(OCCOCC[N+](C)(C)Cc2ccccc2)cc1.[Cl-] [BENZETHONIUM CHLORIDE],0,–,–
C[C@H]1c2cccc(O)c2C(=O)C2=C(O)[C@]3(O)C(=O)C(C(N)=O)=C(O)[C@@H](N(C)C)[C@@H]3[C@@H](O)[C@@H]21 [DOXYCYCLINE],–,92,inactive
